What was measured:
Type in all cases: functional
[1] = system: KM12; test: Antitumor activity against human KM12 cells after 48 hrs by SRB assay; conditions: KM12, 48 h
Summary of the method: (§1)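 NCI-60 human tumour cell panel run under the National Cancer Institute Drug Evaluation Branch protocol. Compounds passing a single-dose prescreen were retested on all lines at five 10-fold dilutions. Growth was expressed as percent growth of treated cells. Response parameters were GI50 (molar concentration giving 50% growth inhibition), TGI (total growth inhibition) and LC50 (median lethal concentration).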

[2] = system: RXF 393; test: Antitumor activity against human RXF393 cells after 48 hrs by SRB assay; conditions: RXF 393, 48 h; summary of the method: as §1
[3] = system: SK-MEL-2; test: Antitumor activity against human SK-MEL-2 cells after 48 hrs by SRB assay; conditions: SK-MEL-2, 48 h; summary of the method: as §1
[4] = Antitumor activity against human […] cells after 48 hrs by SRB assay; summary of the method: as §1
[5] = system: BT-549; test: Antitumor activity against human BT549 cells after 48 hrs by SRB assay; conditions: BT-549, 48 h; summary of the method: as §1
[6] = system: HCC 2998; test: Antitumor activity against human HCC2998 cells after 48 hrs by SRB assay; conditions: HCC 2998, 48 h; summary of the method: as §1
[7] = system: OVCAR-8; test: Antitumor activity against human OVCAR8 cells after 48 hrs by SRB assay; conditions: OVCAR-8, 48 h; summary of the method: as §1
[8] = system: SF-539; test: Antitumor activity against human SF539 cells after 48 hrs by SRB assay; conditions: SF-539, 48 h; summary of the method: as §1
[9] = system: HCT-15; test: Antitumor activity against human HCT15 cells after 48 hrs by SRB assay; conditions: HCT-15, 48 h; summary of the method: as §1
[10] = system: TK-10; test: Antitumor activity against human TK10 cells after 48 hrs by SRB assay; conditions: TK-10, 48 h
Summary of the method: (§2)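 NCI-60 human cancer cell line panel run under the NCI Drug Evaluation Branch protocol. Compounds were first screened at a single dose. Those meeting preset inhibition thresholds were retested at five 10-fold dilutions. Output was percent growth of treated cells, given as % growth inhibition. GI50, TGI and LC50 values were derived from the five-dose data.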

[11] = system: SK-MEL-28; test: Antitumor activity against human SK-MEL-28 cells after 48 hrs by SRB assay; conditions: SK-MEL-28, 48 h; summary of the method: as §1
[12] = system: NCI-H522; test: Antitumor activity against human NCI-H522 cells after 48 hrs by SRB assay; conditions: NCI-H522, 48 h; summary of the method: as §1
[13] = system: SK-OV-3; test: Antitumor activity against human SKOV3 cells after 48 hrs by SRB assay; conditions: SK-OV-3, 48 h; summary of the method: as §1
[14] = system: HT-29; test: Antitumor activity against human HT-29 cells after 48 hrs by SRB assay; conditions: HT-29, 48 h; summary of the method: as §1
[15] = system: NCI-H460; test: Antitumor activity against human NCI-H460 cells after 48 hrs by SRB assay; conditions: NCI-H460, 48 h; summary of the method: as §1
[16] = system: NCI-H226; test: Antitumor activity against human NCI-H226 cells after 48 hrs by SRB assay; conditions: NCI-H226, 48 h; summary of the method: as §1
[17] = system: T47D; test: Antitumor activity against human T47D cells after 48 hrs by SRB assay; summary of the method: as §2
[18] = system: UACC-257; test: Antitumor activity against human UACC257 cells after 48 hrs by SRB assay; conditions: UACC-257, 48 h; summary of the method: as §2
[19] = system: IGROV-1; test: Antitumor activity against human IGROV1 cells after 48 hrs by SRB assay; conditions: IGROV-1, 48 h; summary of the method: as §1
[20] = system: A549; test: Antitumor activity against human A549 cells after 48 hrs by SRB assay; conditions: A549, 48 h; summary of the method: as §1
[21] = system: DU-145; test: Antitumor activity against human DU145 cells after 48 hrs by SRB assay; conditions: DU-145, 48 h; summary of the method: as §1
[22] = system: HOP-62; test: Antitumor activity against human HOP62 cells after 48 hrs by SRB assay; conditions: HOP-62, 48 h; summary of the method: as §1
[23] = Antitumor activity against human Hs 578T cells after 48 hrs by SRB assay; summary of the method: as §1
[24] = system: A498; test: Antitumor activity against human A498 cells after 48 hrs by SRB assay; conditions: A498, 48 h; summary of the method: as §1
[25] = system: EKVX; test: Antitumor activity against human EKVX cells after 48 hrs by SRB assay; summary of the method: as §1
[26] = system: UACC-62; test: Antitumor activity against human UACC62 cells after 48 hrs by SRB assay; conditions: UACC-62, 48 h; summary of the method: as §2
[27] = system: OVCAR-4; test: Antitumor activity against human OVCAR4 cells after 48 hrs by SRB assay; conditions: OVCAR-4, 48 h; summary of the method: as §1
[28] = system: COLO 205; test: Antitumor activity against human COLO205 cells after 48 hrs by SRB assay; conditions: COLO 205, 48 h; summary of the method: as §1
[29] = system: SF-295; test: Antitumor activity against human SF295 cells after 48 hrs by SRB assay; conditions: SF-295, 48 h; summary of the method: as §1
[30] = system: SNB-19; test: Antitumor activity against human SNB19 cells after 48 hrs by SRB assay; conditions: SNB-19, 48 h; summary of the method: as §1
[31] = system: OVCAR-3; test: Antitumor activity against human OVCAR3 cells after 48 hrs by SRB assay; conditions: OVCAR-3, 48 h; summary of the method: as §1
[32] = read-out: LC50 (the source's name)

Cc1cc2nc(-c3c(N)ncc(C#N)c3-c3ccc(Cl)cc3)[nH]c2cc1C
GI50 [1]: 14.8 µM | TGI [1]: > 100 µM | CC50 [1, 32]: > 100 µM | GI50 [2]: 3.18 µM | TGI [2]: 13.7 µM | CC50 [2, 32]: 42.6 µM | GI50 [3]: 20.4 µM | LC50 (median lethal concentration) [3]: > 100 µM | TGI [3]: > 100 µM | GI50 [4]: 19.8 µM | TGI [4]: 84.2 µM | CC50 [4, 32]: > 100 µM | GI50 [5]: 37.6 µM | TGI [5]: > 100 µM | CC50 [5, 32]: > 100 µM | GI50 [6]: 20.9 µM | TGI [6]: > 100 µM | CC50 [6, 32]: > 100 µM | GI50 [7]: 4.53 µM | LC50 (median lethal concentration) [7]: > 100 µM | TGI [7]: 29.6 µM | GI50 [8]: 2070 nM | TGI [8]: 5.78 µM | CC50 [8, 32]: 27 µM | GI50 [9]: 30.6 µM | TGI [9]: > 100 µM | CC50 [9, 32]: > 100 µM | GI50 [10]: 4.67 µM | TGI [10]: 21.3 µM | CC50 [10, 32]: 69.5 µM | GI50 [11]: 5.8 µM | LC50 (median lethal concentration) [11]: > 100 µM | TGI [11]: 40.2 µM | GI50 [12]: 4.07 µM | LC50 [12]: 96.5 µM | TGI [12]: 27.9 µM | GI50 [13]: 11.9 µM | LC50 [13]: 65.1 µM | TGI [13]: 27.9 µM | GI50 [14]: 6.06 µM | TGI [14]: > 100 µM | CC50 [14, 32]: > 100 µM | GI50 [15]: 3.04 µM | LC50 (median lethal concentration) [15]: > 100 µM | TGI [15]: > 100 µM | GI50 [16]: 15 µM | TGI [16]: 46.3 µM | CC50 [16, 32]: 100 µM | GI50 [17]: 4.63 µM | TGI [17]: > 100 µM | CC50 [17, 32]: > 100 µM | GI50 [18]: 11.4 µM | LC50 [18]: > 100 µM | TGI [18]: 82.6 µM | GI50 [19]: 18.7 µM | LC50 [19]: > 100 µM | TGI [19]: > 100 µM | GI50 [20]: 4.17 µM | TGI [20]: 24.9 µM | CC50 [20, 32]: > 100 µM | GI50 [21]: 5.68 µM | TGI [21]: 27.1 µM | CC50 [21, 32]: 93.1 µM | GI50 [22]: 6.36 µM | TGI [22]: 21.7 µM | CC50 [22, 32]: 55.9 µM | GI50 [23]: 12 µM | TGI [23]: > 100 µM | CC50 [23, 32]: > 100 µM | GI50 [24]: 11.8 µM | TGI [24]: 59.2 µM | CC50 [24, 32]: > 100 µM | GI50 [25]: 14.4 µM | TGI [25]: 76.7 µM | CC50 [25, 32]: > 100 µM | GI50 [26]: 11 µM | LC50 [26]: > 100 µM | TGI [26]: 53.2 µM | GI50 [27]: 4.4 µM | TGI [27]: 25.4 µM | CC50 [27, 32]: > 100 µM | GI50 [28]: 6.24 µM | LC50 [28]: > 100 µM | TGI [28]: 83.4 µM | GI50 [29]: 10 µM | TGI [29]: 27.5 µM | CC50 [29, 32]: 75.6 µM | GI50 [30]: 19.5 µM | LC50 (median lethal concentration) [30]: > 100 µM | TGI [30]: 75.6 µM | GI50 [31]: 13.9 µM | TGI [31]: 76 µM | CC50 [31, 32]: > 100 µM
